# A selection: hits, their analogues and other compounds. The true share with any hit is near 0.54%.
# PKD1 kinase inh: inhibitors of human PKD1 kinase. Q15139. PKD1 kinase fluorescence polarization assay. inhibition, % (concentration not given with the values). 0.056% of 200,000 active. AID 797; in the data active = inhibition above about 50%
# ARFGAP1 inhibitor: inhibits rat ARF GTPase activating protein 1. Arfgap1-stimulated ARF1 GTP hydrolysis, GDP FP detection. inhibition, % at 16.5 µM. 0.26% of 360,000 active. AID 651572;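 active = inhibition above a per-plate limit, mean inhibition of low control wells plus 3 SD, cut at about 25% in these data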;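 also: 0% = DMSO wells with enzyme and 100% = wells lacking Arfgap1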
# Target sequence (Q62848 1-136 limits assumed): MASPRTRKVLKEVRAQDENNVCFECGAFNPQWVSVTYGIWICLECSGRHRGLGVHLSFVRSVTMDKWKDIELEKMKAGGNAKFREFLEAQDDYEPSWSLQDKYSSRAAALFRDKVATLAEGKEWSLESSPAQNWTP
#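 Material: rat Arfgap1 GAP domain (His6, aa 1-136), purified enzyme. Also added: human ARF1(Δ1-17)-GTP substrate. Compound dosing: 16.5 µM single point, 1.26% DMSO. Timing: enzyme reaction 120 min at 25 °C after 20 min preincubation. Signal: GDP detection by fluorescence polarization. Read-out basis: percent inhibition of GAP-stimulated GDP formation, scaled between DMSO and no-Arfgap1 medians.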
# PP5 primary: inhibitors of human protein phosphatase 5 (PP5); purified PP5c, OMFP substrate fluorescence; inhibition, % at 6.7 µM; 0.18% of 320,000 active; AID 1987;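 active = inhibition above the campaign's mean inhibition across all tested compounds plus 3 SD, cut at about 9.5% in these data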;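 also: 0% = DMSO only and 100% = 100 µM cantharidin control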
# ASAP1 inh: blocks human ASAP1-stimulated Arf1 GTP hydrolysis; Q9ULH1; GDP FP detection; inhibition, % at 16.5 µM; 0.19% of 360,000 active; AID 624377; in the data active = inhibition above about 25%;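 also: 0% = vehicle with enzyme and substrate and 100% = no enzyme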
# PP5 inh confirm: confirmation of human PP5 phosphatase inhibitors; shares compounds with PP5 primary; Purified PP5, fluorogenic phosphatase substrate, fluorescence; inhibition, % at 6.7 µM; 22% of 460 active; in the data active = inhibition above about 9.5%
# PP1 counter 3x: counter-screen for PP5 inhibitors: human PP1 phosphatase inhibition. shares compounds with PP5 primary. 4% of 460 active. PP1 enzyme, fluorescent phosphatase substrate. inhibition, % at 6.7 µM. AID 2355; in the data active = inhibition above about 16%
# Target sequence (P62136 whole entry, looked up): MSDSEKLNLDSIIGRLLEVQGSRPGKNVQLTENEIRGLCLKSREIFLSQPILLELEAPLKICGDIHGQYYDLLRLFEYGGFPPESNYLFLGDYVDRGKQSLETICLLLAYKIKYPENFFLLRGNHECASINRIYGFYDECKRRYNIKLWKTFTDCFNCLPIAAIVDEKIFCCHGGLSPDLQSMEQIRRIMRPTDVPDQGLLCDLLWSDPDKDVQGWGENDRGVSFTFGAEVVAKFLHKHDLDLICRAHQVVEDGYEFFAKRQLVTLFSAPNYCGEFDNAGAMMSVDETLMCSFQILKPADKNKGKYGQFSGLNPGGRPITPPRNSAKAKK
# ASAP1 inh confirm: confirmation of human ASAP1 inhibitors; shares compounds with ASAP1 inh; ASAP1-stimulated Arf1 GTPase, GDP fluorescence polarization; inhibition, % at 16.5 µM; 37% of 620 active; AID 624431;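 active = mean inhibition over triplicates exceeds the hit threshold derived for the earlier primary screening run, cut at about 25% in these data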
# ARFGAP1 confirm: confirmation of rat ARFGAP1 inhibitors | ARFGAP1-stimulated ARF1 GTP hydrolysis, GDP tracer FP | inhibition, % at 16.5 µM | shares compounds with ARFGAP1 inhibitor | AID 651608 | 30% of 890 active;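 active = average inhibition over triplicates above the hit cutoff set in the earlier primary screen, cut at about 25% in these data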;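 also: 0% = Arfgap1 plus ARF1-GTP with DMSO and 100% = wells lacking Arfgap1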
# Starred values were filed as active, the others as inactive; / = not tested or not shown.
SMILES,PKD1 kinase inh,ARFGAP1 inhibitor,PP5 primary,ASAP1 inh,ASAP1 inh confirm,others
COCCCn1c(N)c(C(=O)NCCC(C)C)c2nc3ccccc3nc21,-5,23,8,27*,9,
OC1CN2CCCC(O)C2C1O (centres undefined),/,4,/,5,/,
CCOC(=O)[C@]12Cc3cc(C)ccc3[C@H]1N(C1CCCCC1)C(=O)c1cc(OC)ccc12,/,-12,/,1,/,
COc1ccc(Cn2c(N)c(C(=O)NCc3ccco3)c3nc4ccccc4nc32)cc1,6,1,11*,21,/,PP5 inh confirm=11*;PP1 counter 3x=4
O=C(O)C1C2c3ccccc3C(c3ccccc32)C1C(=O)Nc1ccccc1 (centres undefined),-11,2,0,-6,/,
CCOc1ccccc1-n1c(O)c(C=Nc2ccc(N(CC)CC)cc2)c(=O)[nH]c1=O,-6,-6,12*,-9,/,PP5 inh confirm=0;PP1 counter 3x=0
CC[n+]1c(/C=C/N(C)c2ccccc2)sc2ccc(Cl)cc21,1,-3,3,3,/,
FC(F)(F)c1ccc(-c2ccc3c(c2)CNCc2cnnn2-3)cc1,/,7,/,-3,/,
CCN1C(=O)C(=C/C=C/c2ccco2)C(=O)N(CC)C1=S,-4,-2,0,28*,22,
CN(C)c1ccc(/C=C/C=C/c2sc3ccccc3[n+]2C)cc1,/,92*,-2,80*,109*,ARFGAP1 confirm=127*
CCCCn1c(NC(=O)c2ccco2)c(C(=O)OCC)c2nc3ccccc3nc21,-5,8,9.6*,22,/,PP5 inh confirm=37*;PP1 counter 3x=8
CN1CCN(Cc2cc(C(C)(C)C)c(O)c(C(C)(C)C)c2)CC1,-1,26*,-7,7,/,ARFGAP1 confirm=6
CCC12CCN(CC3(O)CC3)C(Cc3ccc(O)cc31)C2(C)C (centres undefined),/,-2,/,0,/,
S=C(NCCc1ccccc1)N1Cc2cc(Br)ccc2-n2nncc2C1,/,1,/,1,/,
Nc1c(C(=O)NCc2ccco2)c2nc3ccccc3nc2n1Cc1ccccc1,-7,4,4,1,/,
O=C(O)C1C2CCC(O2)C1C(=O)Nc1cccc(Br)c1 (centres undefined),/,9,69*,6,/,
CCN(CC)c1ccc(N=Cc2c(O)n(-c3ccccc3C)c(=O)[nH]c2=O)cc1,-8,1,3,-5,/,
CC(=O)c1ccc2c(c1)C1C(Cl)C(Sc3ccccc3[N+](=O)[O-])CC1C(C(=O)O)N2 (centres undefined),6,0,3,-1,/,
O=C1NCN(c2ccccc2)C12CCN(C(c1cc3ccccc3o1)c1nnnn1C1CCCCC1)CC2 (centres undefined),/,10,/,-5,/,
CC(C)N1C(=O)/C(=C/C=C/c2ccco2)C(=O)N(Cc2ccco2)C1=O,2,14,2,14,/,
S=C(NCCc1ccccc1)N1Cc2ccc(Br)cc2-n2nncc2C1,/,26*,/,2,/,ARFGAP1 confirm=5
CC(C)NC1(c2ccccc2)CCCCC1,/,0,/,0,/,
Nc1c(C(=O)NCc2ccco2)c2nc3ccccc3nc2n1Cc1ccc(F)cc1,-1,0,8,32*,14,
CC[n+]1c(/C=C/C=C/c2ccc(N(C)C)cc2)sc2ccccc21,/,107*,3,98*,123*,ARFGAP1 confirm=159*
CCOCCCn1c(N)c(C(=O)Nc2sc3c(c2C(=O)OC)CCCC3)c2nc3ccccc3nc21,-4,25*,2,34*,14,ARFGAP1 confirm=4
COc1ccc(-n2nnnc2C(CCSC)N2CCC(n3c(=O)[nH]c4ccccc43)CC2)cc1 (centres undefined),/,-1,/,0,/,
O=C(O)c1cccc2c1NC(C(=O)O)C1CC(Sc3ccccc3[N+](=O)[O-])C(Cl)C21 (centres undefined),7,35*,3,59*,61*,ARFGAP1 confirm=87*
